Screening results (PubChem BioAssay)
NR2E3 ag-1: agonists of human nuclear receptor NR2E3; GST-NR2E3/biotin-RetCOR TR-FRET, 1536-well; inhibition of corepressor binding, % at 4.78 µM; actives 0.12% (n = 320,000);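 active means percent inhibition above the cutoff of mean plus 3 SD of all tested compounds, set per screening campaign, cut at about 20% in these data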;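 further: 0% = DMSO wells and 100% = biotin wells as full block of FRET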
Target sequence (Q9Y5X4 whole entry, looked up): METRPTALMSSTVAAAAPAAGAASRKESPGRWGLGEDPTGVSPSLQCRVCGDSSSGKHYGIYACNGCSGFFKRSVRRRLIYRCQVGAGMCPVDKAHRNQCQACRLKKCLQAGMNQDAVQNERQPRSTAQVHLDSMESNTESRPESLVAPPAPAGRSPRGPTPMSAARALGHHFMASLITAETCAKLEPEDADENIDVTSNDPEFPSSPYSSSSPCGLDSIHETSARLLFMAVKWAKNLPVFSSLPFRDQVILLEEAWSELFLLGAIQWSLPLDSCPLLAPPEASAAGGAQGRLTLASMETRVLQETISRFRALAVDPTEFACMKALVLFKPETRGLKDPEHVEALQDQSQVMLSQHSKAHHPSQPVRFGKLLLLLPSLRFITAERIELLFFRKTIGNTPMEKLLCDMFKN
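Test system – NR2E3–RetCOR corepressor complex · Quantity – NR2E3 fusion 1.35 nM · Buffer or medium – Tris pH 7.5 · Incubation – Compound–protein incubation for 5 h at 4 °C · Technique – TR-FRET, Eu(K)-anti-GST donor, streptavidin-D2 acceptor, ex 340, em 617/671 nm · Evaluation – percent inhibition of 671/617 nm emission ratio versus biotin and DMSO controls · Plate – 1536-well format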
NR2E3 ag-2: agonists of human NR2E3 nuclear receptor. Q9Y5X4. CHO-S Gal4-NCOR/VP16-NR2E3 two-hybrid, luciferase. inhibition of corepressor binding, % at 3.98 µM. actives 0.35% (n = 360,000). AID 602229;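 active means inhibition above the mean of all tested compounds plus 3 SD, cut at about 70% in these data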;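 further: 0% = DMSO with NR2E3 transfected cells and 100% = cells lacking NR2E3 construct; higher means lower luciferase signal from less NR2E3 corepressor binding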
bovine MsrA act: activates bovine MsrA enzyme; purified bovine MsrA, absorbance read-out; activation, % at 10.6 µM; actives 0.3% (n = 360,000); AID 602163; in the data active means activation above about 7.5%;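 further: 0% = vehicle and 100% = reference activator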
MsrA inhibitor: inhibitors of bovine MsrA; purified bovine MsrA, absorbance read-out; inhibition, % at 15.5 µM; actives 0.75% (n = 360,000); AID 651718; in the data active means inhibition above about 4.5%;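 further: 0% = vehicle wells with enzyme and 100% = reference inhibitor wells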
NadD block: NadD (S. aureus) enzyme inhibition; purified NadD enzyme, colorimetric absorbance read-out; inhibition, % at 20 µM; actives 0.78% (n = 360,000); AID 602399; in the data active means inhibition above about 26%
GalR3 antagonist: antagonists of human GalR3; HEK293 GalR3-CNG cAMP membrane potential fluorescence; galR3 body fused to GalR1 C-terminus; actives 0.44% (n = 360,000); inhibition, % at 3 µM;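 active means inhibition above the screen-wide average plus 3 SD, cut at about 13% in these data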;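 further: forskolin and galanin both at EC90 stimulate the cells; cAMP rise reported by CNG channel membrane potential dye signal; 0% = forskolin plus galanin with DMSO and 100% = forskolin alone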
Target sequence (O60755 1-299 limits assumed): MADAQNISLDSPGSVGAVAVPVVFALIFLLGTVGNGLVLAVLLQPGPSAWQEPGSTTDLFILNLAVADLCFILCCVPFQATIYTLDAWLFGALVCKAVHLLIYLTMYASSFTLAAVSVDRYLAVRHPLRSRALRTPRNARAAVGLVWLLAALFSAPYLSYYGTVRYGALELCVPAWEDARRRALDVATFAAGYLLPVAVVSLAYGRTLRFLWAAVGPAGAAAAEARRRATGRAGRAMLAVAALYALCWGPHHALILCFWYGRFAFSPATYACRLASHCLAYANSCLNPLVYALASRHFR
NR2E3 ag conf: NR2E3 agonism confirmed in two-hybrid assay | actives 51% (n = 2,300) | shares compounds with NR2E3 ag-2 | inhibition, % at 3.98 µM | CHO-S mammalian two-hybrid NR2E3-NCOR, luciferase luminescence;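 active means average inhibition above a cutoff equal to the mean inhibition of all tested compounds plus one SD, cut at about 70% in these data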;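 further: 0% = DMSO in NR2E3 cells and 100% = DMSO in cells lacking NR2E3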
VP16 counter: reduces GAL4-VP16 reporter signal in NR2E3 counterscreen; shares compounds with NR2E3 ag-2; CHO-S GAL4-VP16 luciferase reporter, luminescence; inhibition, % at 3.98 µM; actives 29% (n = 2,300); AID 624379;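 active means mean inhibition above a cutoff equal to the average over all tested compounds plus one standard deviation, cut at about 70% in these data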;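 further: luciferase from a UAS reporter driven by GAL4-VP16 transactivation; 0% = DMSO with VP16-transfected cells and 100% = DMSO with cells lacking VP16; higher means less reporter light so more repression of VP16 activity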
Starred values were filed as active, the others as inactive; nt = no result shown. Shown are actives, neighbours in structure and some others; about 2.5% of the full set was active somewhere.

SMILES | NR2E3 ag-1 | NR2E3 ag-2 | bovine MsrA act | MsrA inhibitor | NadD block | GalR3 antagonist | NR2E3 ag conf | VP16 counter
O=C(O)c1ccc(-n2c(-c3ccccc3)n[nH]c2=S)cc1 | 0.6 | -4.0 | 0.2 | -0.4 | 4.5 | -2.4 | nt | nt
CCc1ccc(-c2nc(CSCC(=O)NCc3ccco3)c(C)o2)cc1 | nt | 100.6* | -1.7 | -0.9 | -4.8 | -2.5 | 96.0* | 95.9*
Cc1nn(-c2ccc(Cl)cc2)c(Cl)c1/C=C(\C#N)C(N)=O | 0.0 | -43.5 | 0.1 | 0.3 | -7.2 | 0.8 | nt | nt
Cc1cc(Cl)ccc1NC(=O)CN1CCCC1 | 2.6 | 4.8 | -3.6 | -0.7 | -7.7 | -7.2 | nt | nt
CCOC(=O)N1CCN(c2nc(C(F)(F)F)nc3c(C)cc(C)cc23)CC1 | 3.6 | -3.1 | -4.4 | -1.2 | -1.2 | -5.0 | nt | nt
CC(=O)c1c(C)[nH]c(C(=O)OCc2cc(-c3ccco3)on2)c1C | nt | 25.9 | -4.0 | 0.6 | 0.9 | -6.7 | nt | nt
CC(=O)c1c(C)oc2ccc(N(C(C)=O)S(=O)(=O)c3cccc4cccnc34)cc12 | 1.3 | 86.2* | -4.0 | 1.0 | 0.1 | -4.5 | 94.5* | 74.1*
CC1(c2ccc3ccccc3c2)NC(=O)N(CC(=O)N2CCN(Cc3ccccc3)CC2)C1=O (stereo unspecified) | 2.2 | 64.4 | -9.3 | nt | -0.6 | nt | 70.2* | 57.1
CCC1(C(=O)OC)CCc2c(cc(OC)c3ccccc23)C1=O (stereo unspecified) | -0.7 | -20.3 | -3.1 | nt | -6.1 | nt | nt | nt
CCOc1ccc(Cc2c(C)[nH]c3ccc(C(=O)O)cc3c2=S)cc1 | 9.1 | -12.4 | -3.7 | 0.6 | 0.6 | 1.7 | nt | nt
CCOc1ccc(S(=O)(=O)n2cnc3ccccc32)cc1 | 1.3 | -24.7 | -4.0 | -0.1 | -5.8 | -10.9 | nt | nt
O=C1C=CC2(C=C1)O[C@H](Cc1ccccc1)[C@@H](Cc1ccccc1)O2 | nt | 100.4* | -6.2 | -0.1 | -3.1 | -0.2 | 99.6* | 67.6
Cc1cc2nc(-c3cccc(Cl)c3)c(Cc3ccccc3)n2c(C)c1Br | nt | 59.6 | 0.9 | nt | 13.8 | nt | 29.3 | -14.6
Cc1ccc(N(C(=O)c2csnn2)C(C(=O)NC2CCCCC2)c2ccco2)cc1 (stereo unspecified) | 0.3 | -17.9 | -6.9 | 0.3 | -6.2 | -11.4 | nt | nt
Cc1ccc2nc(NC(=O)c3cccc(-c4cc5ccccc5oc4=O)c3)sc2c1 | 3.5 | nt | nt | -0.7 | nt | -6.4 | nt | nt
O=C(N/N=C\c1ccc(CNS(=O)(=O)c2ccccc2)o1)C(=O)Nc1ccc(F)cc1 | -1.7 | -11.2 | -2.1 | 2.8 | 0.6 | -4.9 | nt | nt
COc1ccc(NS(=O)(=O)c2ccc(NC(C)=O)cc2)c(OC)c1 | -2.2 | -27.7 | -1.2 | 1.5 | -3.2 | -6.4 | nt | nt
CCC1(O)C(=O)OCc2c1cc1n(c2=O)Cc2cc3c(N)cccc3nc2-1 (stereo unspecified) | nt | 86.1* | -4.3 | 0.5 | 2.0 | -6.0 | 94.1* | 52.9
Cc1cc(NC(=O)c2cccnc2)ccc1NC(=O)c1ccco1 | -2.6 | -17.0 | -4.5 | -0.5 | 11.1 | -2.7 | nt | nt
CCc1cc(C(=O)O)c(NC(=O)/C=C/c2ccc(OC)cc2)s1 | -0.3 | -82.4 | -3.5 | 2.6 | -7.1 | 1.7 | nt | nt
Cc1nn(C)c(C)c1CN(Cc1nc(CCC(C)C)no1)C(C)C | 1.4 | 85.9* | -10.2 | -0.3 | -1.8 | 91.6* | 99.0* | 87.5*
O=C(NC[C@H]1CCCO1)c1cccc2c1C(=O)c1ccc(-c3ccc(F)cc3OCc3ccccc3)cc1S2(=O)=O | nt | 36.8 | -10.0 | 1.8 | 17.0 | -3.8 | nt | nt
COc1ccc(Nc2ncnc3sccc23)cc1OC | 0.2 | -15.2 | -2.6 | 0.3 | -1.2 | -7.1 | nt | nt
COc1ccc(N2CCN(C(=O)c3ccc(NS(=O)(=O)c4ccc(F)c(F)c4)cc3)CC2)cc1 | 3.9 | 20.4 | -10.2 | 0.3 | 4.3 | -4.7 | nt | nt
NC(=NC(=O)c1ccccc1)N1N=CCC1c1ccccc1 (stereo unspecified) | -2.2 | -17.9 | -1.1 | -0.5 | 4.1 | -4.0 | nt | nt
SMILES | NR2E3 ag-1 | NR2E3 ag-2 | bovine MsrA act | MsrA inhibitor | NadD block | GalR3 antagonist | NR2E3 ag conf | VP16 counter
Cc1ccc(C(=O)OCC(=O)NCCC2=CCCCC2)cc1N | 3.6 | -26.0 | -1.5 | -0.5 | -0.4 | -5.2 | nt | nt
Cn1c(=O)oc2cc(S(=O)(=O)NCCc3ccccc3)ccc21 | -7.5 | 13.3 | -4.3 | 0.0 | 3.2 | 0.8 | nt | nt
O=C(c1ccc(O)c(Br)c1)c1cc(Br)ccc1O | nt | 85.0* | -6.2 | 3.2 | -1.9 | 3.8 | 96.2* | 74.2*
Cc1cccc(NC(=O)CN2CCN(C(=O)c3ccc(OCc4cn5ccccc5n4)cc3)CC2)c1C | 4.0 | -2.5 | -1.7 | -0.5 | 12.0 | -7.1 | nt | nt
Cc1cccc(Cc2cnc(N3C(=N)SC(C)C3=O)s2)c1 (stereo unspecified) | 0.3 | 103.4* | -7.7 | 1.7 | 1.2 | -1.1 | 98.6* | 21.2
Cc1ccc(CS(=O)(=O)c2ncc(Cl)c(C(=O)Nc3nnc(C(C)C)s3)n2)cc1 | -1.6 | 56.8 | -7.7 | 0.0 | 6.0 | -0.6 | 56.6 | 14.1
c1ccc(-c2nnc(-c3ccccn3)nc2NC2CCCCC2)cc1 | -2.6 | 54.6 | -5.7 | 1.2 | 13.7 | -8.2 | 60.1 | 17.2
Cc1cccc(N=C2NC(=O)/C(=C/c3cccn3C)S2)c1 | 0.8 | -12.1 | -1.7 | -0.6 | -9.1 | -3.2 | nt | nt
O=C(C1CC1)N1CCc2cc(Br)cc(S(=O)(=O)N3CCN(c4ccccn4)CC3)c21 | 1.2 | 86.7* | -3.4 | 1.2 | 1.8 | -1.1 | 90.0* | 2.5
CCn1nc(C)c(CNC(=O)c2cc(COc3ccc(F)cc3Cl)on2)c1C | 0.9 | 51.0 | -2.3 | 3.0 | -3.4 | 3.9 | 85.7* | 71.3*
Cc1ccc(S(=O)(=O)c2c(N)n(/N=C/c3ccco3)c3nc4ccccc4nc23)cc1 | -0.5 | -30.0 | -1.4 | 1.1 | 25.0 | 5.0 | nt | nt
CCOC(=O)Cn1cnc2c(nnn2-c2cccc(Cl)c2)c1=O | -2.0 | -20.1 | 0.4 | 0.2 | -2.6 | -9.2 | nt | nt
Cn1c(=O)cc(N2CCN(C(=O)c3ccco3)CC2)[nH]c1=O | 1.0 | 11.5 | 0.7 | 0.4 | 0.6 | nt | nt | nt
Cc1nc(NC(=O)c2ccco2)sc1C(=O)Nc1ccc(Br)cc1 | 7.1 | 53.8 | -2.6 | nt | 3.8 | nt | 64.4 | 22.3
CC(NNC(=S)N1CCN(c2ccccn2)CC1)c1nccc2ccccc12 (stereo unspecified) | nt | 83.0* | -1.9 | 1.2 | 5.2 | -4.0 | 5.1 | 14.3
